According to publication PMC5919120 (Journal of immunology (Baltimore, Md. : 1950), 2018):

System: HCMEC/D3 cells
Assay: Cellular binding assay by flow cytometry
Type: cell-based, human
Details: p<0.001, n=3
Method in brief: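 HCMEC/D3 cells grown at 37°C in 5% CO2 to 70% confluence, detached, and pre-treated with heparanase I (10 U/ml) and III (2 U/ml) for 1.5 h at 37°C. Cells were then incubated 1 h on ice in 1% BSA/PBS with Atto 425-labelled CXCL8 or FITC-labelled peptide (5 µg/ml). Cells were washed twice (500 x g, 5 min) and signal read by flow cytometry; mean ± SE, n=3.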

CXCL8: recombinant human CXCL8, labelled with Atto 425 for binding assays
binding to HCMEC/D3 cells pre-treated with heparanase I&III: significantly reduced
